# Assay outcomes from PubChem.
# Sampled rows, rich in hits. Any-hit rate of the full collection: about 5.8%.
# FAK inh: FAK (human) kinase inhibition; biochemical FAK kinase activity assay; AID 727; Q05397; inhibition, %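 (tested at 7 µM)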; 0.84% of 97,000 active;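 note: 0% = DMSO and 100% = reference compound high control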
# PTK2B oligo ant: antagonists of human Pyk2 oligomerization; Q14289; Q293 cells, Pyk2 FERM NanoBiT luminescence; active compounds read low; z-score (the deposit names both 25 µM and 10 µM); 0.83% of 99,000 active;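 active = Z-score of -3 or lower, scaled per plate to the spread of control and sample wells; inactive = z-score above -3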;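 note: negative z-score means lost luminescence so less FERM oligomerization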
# Cav32 inh: inhibitors of human Cav3.2 T-type calcium channel | O95180 | Cav3.2-expressing cells, Fluo-4 calcium fluorescence FDSS; active compounds read low | B-score at 10 µM | 4% of 100,000 active;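 active = single-dose well whose peak fluorescence ratio is a statistical outlier from its plate by either plate-standardised score or position-corrected B-score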
# PLK1 kinase inh: blocks human PLK1 kinase activity | P53350 | recombinant PLK1 kinase, TR-FRET peptide phosphorylation | inhibition, % at 10 µM | 0.53% of 97,000 active;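 active = inhibition of 50% or more in the single-concentration screen; inactive = inhibition below 50%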;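 note: 0% = DMSO max control and 100% = H-89 dihydrochloride min control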
# Target sequence (P53350 whole entry, looked up): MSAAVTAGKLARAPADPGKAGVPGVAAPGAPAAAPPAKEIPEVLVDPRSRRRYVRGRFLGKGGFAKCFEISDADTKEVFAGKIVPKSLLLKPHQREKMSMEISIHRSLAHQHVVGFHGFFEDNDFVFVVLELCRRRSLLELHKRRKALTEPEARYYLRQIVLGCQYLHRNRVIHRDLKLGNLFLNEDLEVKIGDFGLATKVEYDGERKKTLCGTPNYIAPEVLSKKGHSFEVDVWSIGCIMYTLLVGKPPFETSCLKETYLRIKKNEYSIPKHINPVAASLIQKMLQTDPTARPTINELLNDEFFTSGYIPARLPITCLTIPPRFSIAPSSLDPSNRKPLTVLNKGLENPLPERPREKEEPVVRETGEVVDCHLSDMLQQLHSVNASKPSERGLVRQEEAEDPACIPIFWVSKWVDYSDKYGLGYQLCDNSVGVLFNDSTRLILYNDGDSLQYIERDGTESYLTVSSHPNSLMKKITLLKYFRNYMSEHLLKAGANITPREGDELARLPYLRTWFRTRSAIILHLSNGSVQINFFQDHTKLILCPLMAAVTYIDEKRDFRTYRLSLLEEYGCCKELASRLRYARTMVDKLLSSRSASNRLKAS
# Plk1 PBD FP: blocks phosphopeptide binding to human Plk1 polo box domain; 0.13% of 97,000 active; P53350; Plk1 PBD phosphopeptide binding, fluorescence polarization; inhibition, %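 (tested at about 20 µM)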; in the data active = inhibition above about 34%, passing the limit was not always enough
# Rev-RRE block: inhibitors of HIV-1 Rev-RRE RNA interaction; P05866; Rev peptide-RRE RNA binding, FRET; inhibition, % at 8 µM; 0.79% of 97,000 active; AID 704;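 active = inhibition above the screen-wide mean plus 3 SD, cut at about 35% in these data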;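 note: 0% = median DMSO wells and 100% = median Neomycin B control wells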
#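 Test system: Cy5-tagged RRE RNA duplex with fluorescein-tagged Rev peptide; Probe or stimulus: labelled Rev peptide; Schedule: 5 min preincubation and 15 min binding, 25 °C; Signal: FRET fluorescence readout; Evaluation: % inhibition from 671/540 nm acceptor-to-donor ratio, scaled between controls; Control set: DMSO and neomycin B.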
# FAK inh conf: confirmation of human focal adhesion kinase (FAK) inhibitors | shares compounds with FAK inh | FAK kinase biochemical inhibition assay | inhibition, % at 7 µM | 28% of 750 active
# * = called active by the depositor; . = no result given. Cut-off read from the data, not from the text of the source, unless noted: active = inhibition above about 19%; inactive = the rest.
SMILES,FAK inh,PTK2B oligo ant,Cav32 inh,PLK1 kinase inh,Plk1 PBD FP,Rev-RRE block,FAK inh conf
COC(=O)c1ccc[n+](CCc2c[nH]c3ccccc23)c1,.,.,0.3,.,.,.,.
Cc1ccc(C2NC(=O)NC3=C2CCc2ccccc23)cc1 (stereo unspecified),19*,0.23,-0.14,-8,16,12,-2
CCOC(=O)Cc1csc(NS(=O)(=O)c2ccccc2)n1,2,0.24,2.3,-3,-19,7,.
COC(=O)C1=C(C)NC2=C(C(=O)C(C(=O)OC)C(c3ccc(OC)cc3)C2)C1c1ccccn1 (stereo unspecified),0,0.17,0.74,-7,-31,3,.
CCOC(=O)c1ccc(NC2=CC(=O)C(=O)c3ccccc32)cc1,36*,-4.3*,-0.09,-9,23,-3,35*
Cc1ccc(C(C(=O)NC2CCCC2)N(Cc2cccs2)C(=O)c2csnn2)o1 (stereo unspecified),2,0.12,0.33,-2,-4,1,.
Cc1ccc2nc(-c3ccc(NC(=O)CSc4ccccc4)cc3)[nH]c2c1,32*,0.06,-1.5,-7,8,14,13
O=C(Nc1ccc(F)cc1)Nc1nnc(-c2ccncc2)s1,30*,-1.8,-0.64,0,8,14,7
CC1(C)CC(=O)C2=C(C1)Oc1nc3ccccc3cc1C2C(C#N)C#N (stereo unspecified),3,0.55,1.7,-3,-3,19,.
C/C=C/C=C\C(=O)Nc1cccc(C2=NOC3(C2)C[C@@H](C(N)=O)N(C(=O)c2cc([N+](=O)[O-])cc([N+](=O)[O-])c2C)C3)c1 (stereo partly specified),.,.,0.63,.,.,.,.
COc1ccc(S(=O)(=O)Nc2ccc(F)c(F)c2)cc1Cl,1,-1.2,-3.8,-8,30,2,.
Cc1ccc(/C=N\Nc2nc3ccc(Cl)cc3[nH]2)o1,21*,-1.4,-4.1,-1,-11,6,7
CC1(C)Cc2c(cnn2-c2ccccc2)C(=O)/C1=N\NC(=O)c1ccccc1O,-3,-0.22,-1.8,-3,3,0,.
CCOC(=O)c1c(NC(=O)c2cccs2)sc2c1CCCC2,2,-0.76,-0.043,-11,29,7,.
Cc1nn(-c2ccccc2)c(Cl)c1/C=N/Nc1ccc(S(=O)(=O)Nc2ccccc2C(=O)O)cc1[N+](=O)[O-],19*,-1.7,.,2,-4,-1,5
COc1ccccc1CNC(=O)COC(=O)c1cc(-c2ccco2)nc2ccccc12,45*,0.95,-1.4,-17,-29,2,24*
COc1ccc(S(=O)(=O)Nc2cc(Sc3ncn[nH]3)c(O)c3ccccc23)cc1,45*,.,.,-7,-14,-10,-2
Cc1ccc(NC(=O)CSc2nnc(Cn3cnc4ccccc43)o2)cc1,-5,0.97,-2.5,0,5,0,.
COCCOC(=O)C1=C(C)N=C2SCCC(=O)N2C1/C=C/c1ccccc1 (stereo unspecified),-3,0.14,-0.14,-9,-18,10,.
CCCSc1nc2c(cnn2-c2ccc(C)cc2)c(=O)[nH]1,23*,.,-1.4,-3,-5,4,9
CCCCc1cc(=O)oc2cc(C)c(CN3CCCC3)c(O)c12,21*,0.57,0.32,-10,14,20,1
CCOC(=O)c1ccc(NC(=O)CSc2nc(NC(=O)c3ccccc3)c3c(C)c(C)oc3n2)cc1,27*,-0.89,-1.8,0,-10,-1,7
O=C1c2ccccc2-c2onc3c(Oc4ccccc4)cc(O)c1c23,5,.,.,7,-26,4,.
CCOC(=O)c1c(C)[nH]c(C=Nc2ccccc2)c1O,-8,.,0.55,-2,-12,16,.
COc1ccccc1NC(=O)Cn1nnc(-c2ccccc2NC(=O)c2ccco2)n1,27*,-0.09,0.079,-10,-5,-5,15
SMILES,FAK inh,PTK2B oligo ant,Cav32 inh,PLK1 kinase inh,Plk1 PBD FP,Rev-RRE block,FAK inh conf
O=C1NC2=C(C(=O)c3ccccc32)C(c2ccccc2)N1 (stereo unspecified),6,-0.83,-1.4,-4,-7,16,.
O=C(CSCC(=O)N1CCCc2ccccc21)Nc1nc(-c2ccccc2)cs1,.,.,-4.4,.,.,.,.
CC(C)C(C(=O)O)N1C(=O)/C(=C/C=C/c2ccco2)SC1=S (stereo unspecified),88*,0.62,0.28,-25,-8,-76,17
Cc1ccc(-c2c(C#N)c(N)n3c(nc4ccccc43)c2C#N)cc1,24*,-4*,0.51,-10,-2,21,3
COc1cc(OC)cc(-c2nnc(Nc3nc4c(F)cccc4s3)o2)c1,36*,-0.5,0.0043,-15,19,7,10
CCNc1nc(N)c(C(=O)c2ccc(Cl)s2)s1,19*,-0.47,0.046,68*,-26,-3,4
O=C(O)CCCCCN1C(=O)/C(=C/c2ccncc2)SC1=S,.,0.86,.,.,.,.,.
Cc1nn(C(=O)c2ccco2)c(C)c1CN1C(=O)c2ccccc2C1=O,32*,-0.47,-0.25,-3,-3,6,8
Cn1c(=O)[nH]c(=O)c2c1nc(Br)n2CCCSc1nc2ccccc2o1,19*,-0.51,-0.68,-6,-16,10,1
O=C1C(=O)c2c(C(=O)c3ccccc3)coc2-c2ccccc21,32*,-3.6*,-2.2,-12,3,13,20*
COc1ccc(OC)c(/C=N/N(C)c2ccccc2)c1,1,-0.78,-0.033,-14,12,-6,.
COc1ccc(Cc2nc3ccc(S(=O)(=O)N4CCOCC4)cc3[nH]2)cc1,95*,-0.64,0.24,-1,-5,-5,1
CCCSC1=N/C(=C\C=C\c2ccco2)C(=O)S1,25*,0.01,0.17,-14,-13,18,5
Cc1ccccc1Cn1c2ccccc2c2cn[nH]c(=O)c21,20*,-0.18,0.019,32,10,13,4
Cc1nn(-c2ccccc2)c(C)c1C(=O)OCC(=O)NCc1ccco1,10,-0.04,-0.1,-11,-20,1,.
O=C(O)c1ccc2c(c1)C(=O)N(CCC1=CCCCC1)C2=O,.,0.5,.,.,.,.,.
Cn1c(NC(=O)c2cc(Br)ccc2Cl)cc(=O)n(C)c1=O,4,.,.,-3,-4,6,.
CCOC(=O)C1CCN(C(=O)COC(=O)COc2ccccc2OC)CC1,3,-0.14,0.021,16,1,5,.
COc1ccc(Cl)cc1NC(=O)C(C)Sc1n[nH]c(N)n1 (stereo unspecified),11,-0.31,.,-9,-7,6,.
O=C(c1cccc(Cl)c1)N1CCN(Cc2ccccc2F)CC1,1,0.61,0.13,-2,-8,3,.
CCCCN1CC(O)=C(c2nc(-c3ccc(Cl)cc3)cs2)C1=N,32*,-0.53,-0.077,-7,-32,13,12
CC1(NC(=O)c2cc(S(=O)(=O)N3CCCCC3)ccc2Cl)CCS(=O)(=O)C1 (stereo unspecified),0,0.69,0.52,-10,-18,2,.
O=C(c1ccccc1)c1nc2ccccc2n(CCCn2c(=O)c(C(=O)c3ccccc3)nc3ccccc32)c1=O,2,-0.69,-0.87,-6,-4,6,.
CCOC(=O)c1cccc(NS(=O)(=O)c2c(C)[nH]c(=O)[nH]c2=O)c1,21*,1.9,0.82,3,7,4,4
C1CCc2nc3c(nc2C1)CCCC3,.,.,0.049,.,.,.,.
CCOC(=O)c1c(C)[nH]c(O)c1C=Nc1ccccc1,34*,1.2,0.0062,-3,30,-3,16
C/C(N)=C(/C#N)C(=O)COC(=O)C1CCC(C(C)(C)C)CC1 (stereo unspecified),-2,-1.8,-2.2,-35,-8,20,.
